Data: ChEMBL document CHEMBL3877241 (J Med Chem, 2016)

Columns and labels:
[1] = molecular target: Histone deacetylase 3/Nuclear receptor corepressor 2 (HDAC3/NCoR2) (Homo sapiens, UniProt O15379); experiment: Inhibition of full length human recombinant C-terminal His-tagged HDAC3 (1 to 428 residues)/N-terminal GST-tagged NCOR2 (395 to 489 residues) expressed in insect cells preincubated with enzyme followed by fluorogenic Arg-His-Lys-Lys(Ac)-AMC substrate addition measured after 2 hrs by fluorescence assay
Histone deacetylase 3/Nuclear receptor corepressor 2 (HDAC3/NCoR2), sequence (O15379 whole entry, the tested form may be a part): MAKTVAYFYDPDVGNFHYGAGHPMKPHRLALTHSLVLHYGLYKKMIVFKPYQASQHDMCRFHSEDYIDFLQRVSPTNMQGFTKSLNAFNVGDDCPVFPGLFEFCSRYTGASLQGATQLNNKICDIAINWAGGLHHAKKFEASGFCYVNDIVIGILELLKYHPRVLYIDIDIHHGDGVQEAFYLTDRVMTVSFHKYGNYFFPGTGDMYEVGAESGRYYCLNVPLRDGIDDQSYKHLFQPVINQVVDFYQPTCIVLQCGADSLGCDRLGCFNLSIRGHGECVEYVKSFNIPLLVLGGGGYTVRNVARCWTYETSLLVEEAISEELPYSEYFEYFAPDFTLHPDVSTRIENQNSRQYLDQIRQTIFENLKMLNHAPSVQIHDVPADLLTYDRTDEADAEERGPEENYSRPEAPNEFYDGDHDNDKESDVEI
Histone deacetylase 3/Nuclear receptor corepressor 2 (HDAC3/NCoR2), sequence (Q9Y618 whole entry, further chain, the tested form may be a part): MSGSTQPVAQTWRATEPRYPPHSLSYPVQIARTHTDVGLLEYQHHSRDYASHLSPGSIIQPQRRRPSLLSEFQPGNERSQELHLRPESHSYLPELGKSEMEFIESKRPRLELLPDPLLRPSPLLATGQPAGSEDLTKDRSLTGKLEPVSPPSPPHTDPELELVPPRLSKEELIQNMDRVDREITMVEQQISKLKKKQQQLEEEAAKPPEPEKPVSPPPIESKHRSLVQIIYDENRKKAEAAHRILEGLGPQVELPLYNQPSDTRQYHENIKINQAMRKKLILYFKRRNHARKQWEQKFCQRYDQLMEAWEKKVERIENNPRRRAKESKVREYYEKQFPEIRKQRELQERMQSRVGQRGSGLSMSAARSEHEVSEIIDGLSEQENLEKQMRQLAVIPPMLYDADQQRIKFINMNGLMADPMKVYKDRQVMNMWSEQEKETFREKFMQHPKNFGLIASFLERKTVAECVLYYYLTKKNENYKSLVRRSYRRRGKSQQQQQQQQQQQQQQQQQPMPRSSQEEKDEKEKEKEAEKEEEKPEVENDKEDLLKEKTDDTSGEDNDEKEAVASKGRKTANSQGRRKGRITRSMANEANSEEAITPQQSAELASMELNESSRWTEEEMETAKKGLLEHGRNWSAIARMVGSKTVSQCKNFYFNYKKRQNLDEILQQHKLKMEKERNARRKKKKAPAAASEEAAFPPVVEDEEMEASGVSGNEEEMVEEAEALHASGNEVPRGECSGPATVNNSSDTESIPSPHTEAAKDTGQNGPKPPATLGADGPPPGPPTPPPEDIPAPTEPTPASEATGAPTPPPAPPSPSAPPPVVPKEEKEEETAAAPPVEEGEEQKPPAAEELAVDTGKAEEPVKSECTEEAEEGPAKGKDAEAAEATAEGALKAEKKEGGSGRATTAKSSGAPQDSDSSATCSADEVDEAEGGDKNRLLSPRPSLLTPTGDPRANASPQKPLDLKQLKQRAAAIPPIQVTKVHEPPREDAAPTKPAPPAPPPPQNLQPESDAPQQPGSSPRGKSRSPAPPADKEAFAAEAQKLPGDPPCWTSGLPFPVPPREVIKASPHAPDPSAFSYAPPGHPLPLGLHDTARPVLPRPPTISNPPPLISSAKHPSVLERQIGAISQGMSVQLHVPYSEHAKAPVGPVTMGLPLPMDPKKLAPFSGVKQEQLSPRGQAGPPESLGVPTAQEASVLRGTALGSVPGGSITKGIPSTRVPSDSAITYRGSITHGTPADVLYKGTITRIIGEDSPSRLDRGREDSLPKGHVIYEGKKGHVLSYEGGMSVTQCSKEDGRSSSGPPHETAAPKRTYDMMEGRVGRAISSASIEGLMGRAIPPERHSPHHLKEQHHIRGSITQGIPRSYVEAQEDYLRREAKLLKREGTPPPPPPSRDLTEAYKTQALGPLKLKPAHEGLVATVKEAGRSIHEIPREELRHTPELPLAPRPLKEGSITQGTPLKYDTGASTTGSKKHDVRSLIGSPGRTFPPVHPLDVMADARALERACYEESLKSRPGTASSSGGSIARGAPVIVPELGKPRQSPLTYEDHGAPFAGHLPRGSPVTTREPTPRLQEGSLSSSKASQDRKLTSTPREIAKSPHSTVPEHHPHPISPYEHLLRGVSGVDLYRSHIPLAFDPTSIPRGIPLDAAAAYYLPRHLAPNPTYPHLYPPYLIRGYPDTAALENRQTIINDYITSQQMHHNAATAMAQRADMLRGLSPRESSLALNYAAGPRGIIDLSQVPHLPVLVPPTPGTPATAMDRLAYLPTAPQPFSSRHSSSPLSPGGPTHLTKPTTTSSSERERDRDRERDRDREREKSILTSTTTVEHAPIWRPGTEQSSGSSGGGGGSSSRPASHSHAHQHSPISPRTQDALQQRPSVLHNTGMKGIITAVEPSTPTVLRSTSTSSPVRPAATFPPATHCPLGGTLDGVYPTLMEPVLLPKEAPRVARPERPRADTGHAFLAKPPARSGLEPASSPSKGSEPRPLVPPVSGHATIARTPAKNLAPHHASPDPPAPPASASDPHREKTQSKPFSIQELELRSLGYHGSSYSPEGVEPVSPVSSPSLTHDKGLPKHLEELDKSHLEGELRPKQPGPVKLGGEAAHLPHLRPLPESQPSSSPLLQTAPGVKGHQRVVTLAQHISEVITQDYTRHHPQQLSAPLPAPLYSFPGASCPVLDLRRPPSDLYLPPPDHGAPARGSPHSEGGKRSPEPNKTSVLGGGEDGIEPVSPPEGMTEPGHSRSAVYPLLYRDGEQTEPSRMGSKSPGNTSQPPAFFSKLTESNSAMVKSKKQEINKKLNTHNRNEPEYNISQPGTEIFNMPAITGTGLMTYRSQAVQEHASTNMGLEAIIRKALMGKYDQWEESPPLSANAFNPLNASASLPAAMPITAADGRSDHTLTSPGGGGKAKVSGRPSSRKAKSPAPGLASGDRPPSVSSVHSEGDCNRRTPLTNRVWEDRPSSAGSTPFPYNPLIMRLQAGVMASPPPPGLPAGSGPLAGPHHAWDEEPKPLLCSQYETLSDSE

[2] = molecular target: Histone deacetylase 5 (Homo sapiens) (UniProt Q9UQL6); experiment: Inhibition of human recombinant C-terminal His-tagged HDAC5 (656 to 1122 residues) expressed in insect cells at 10 uM preincubated with enzyme followed by acetyl-Lys(trifluoroacetyl)-AMC substrate addition measured after 2 hrs by fluorescence assay relative to control
Procedure, shortened: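 HDAC enzyme in 50 mM Tris-HCl pH 8.0, 137 mM NaCl, 2.7 mM KCl, 1 mM MgCl2 was pre-incubated with compound dosed from DMSO. The reaction was started with the class IIa substrate acetyl-Lys(trifluoroacetyl)-AMC and run 2 h at 30 °C. Developer with trichostatin A stopped it, and fluorescence (Ex/Em 360/460 nm) was read at plateau. Single test concentration 10 µM.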

[3] = molecular target: Histone deacetylase 9 (Homo sapiens) (UniProt Q9UKV0); experiment: Inhibition of HDAC9 (unknown origin) at 10 uM preincubated with enzyme followed by acetyl-Lys(trifluoroacetyl)-AMC substrate addition measured after 2 hrs by fluorescence assay relative to control
Procedure, shortened: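 Fluorogenic HDAC assay in 50 mM Tris-HCl pH 8.0, 137 mM NaCl, 2.7 mM KCl, 1 mM MgCl2. Enzyme pre-incubated with compound delivered in DMSO. Substrate then added: Arg-His-Lys(Ac) at 50 μM for most isoforms, or acetyl-Lys(trifluoroacetyl)-AMC for class IIa. Incubated 2 h at 30 °C, stopped with developer plus trichostatin A, read at Ex/Em 360/460 nm at endpoint. IC50 from 10-dose curves.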

Histone deacetylase 11 = Histone deacetylase 11 (Homo sapiens, UniProt Q96DB2); experiment: Inhibition of human recombinant N-terminal His-tagged HDAC11 (1 to 347 residues) expressed in baculovirus infected insect cells preincubated with enzyme followed by fluorogenic Arg-His-Lys-Lys(Ac)-AMC substrate addition measured after 2 hrs by fluorescence assay relative to control
Histone deacetylase 11, sequence (Q96DB2 whole entry, the tested form may be a part, canonical isoform): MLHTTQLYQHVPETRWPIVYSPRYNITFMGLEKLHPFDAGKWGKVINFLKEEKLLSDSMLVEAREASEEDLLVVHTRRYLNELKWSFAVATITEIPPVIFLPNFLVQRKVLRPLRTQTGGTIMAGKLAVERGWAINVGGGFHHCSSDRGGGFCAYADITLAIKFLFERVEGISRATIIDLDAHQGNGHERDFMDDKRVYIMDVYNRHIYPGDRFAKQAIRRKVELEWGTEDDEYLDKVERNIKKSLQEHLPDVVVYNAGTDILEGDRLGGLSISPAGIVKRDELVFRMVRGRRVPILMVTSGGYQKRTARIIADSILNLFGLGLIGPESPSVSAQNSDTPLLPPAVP

[4] = molecular target: Phosphatidylinositol 4,5-bisphosphate 3-kinase catalytic subunit gamma isoform (Homo sapiens, UniProt P48736); experiment: Inhibition of human PI3Kgamma (S144 to A1102 residues) expressed in mammalian expression system by KINOMEScan assay
Phosphatidylinositol 4,5-bisphosphate 3-kinase catalytic subunit gamma isoform, sequence (P48736 whole entry, the tested form may be a part, canonical isoform): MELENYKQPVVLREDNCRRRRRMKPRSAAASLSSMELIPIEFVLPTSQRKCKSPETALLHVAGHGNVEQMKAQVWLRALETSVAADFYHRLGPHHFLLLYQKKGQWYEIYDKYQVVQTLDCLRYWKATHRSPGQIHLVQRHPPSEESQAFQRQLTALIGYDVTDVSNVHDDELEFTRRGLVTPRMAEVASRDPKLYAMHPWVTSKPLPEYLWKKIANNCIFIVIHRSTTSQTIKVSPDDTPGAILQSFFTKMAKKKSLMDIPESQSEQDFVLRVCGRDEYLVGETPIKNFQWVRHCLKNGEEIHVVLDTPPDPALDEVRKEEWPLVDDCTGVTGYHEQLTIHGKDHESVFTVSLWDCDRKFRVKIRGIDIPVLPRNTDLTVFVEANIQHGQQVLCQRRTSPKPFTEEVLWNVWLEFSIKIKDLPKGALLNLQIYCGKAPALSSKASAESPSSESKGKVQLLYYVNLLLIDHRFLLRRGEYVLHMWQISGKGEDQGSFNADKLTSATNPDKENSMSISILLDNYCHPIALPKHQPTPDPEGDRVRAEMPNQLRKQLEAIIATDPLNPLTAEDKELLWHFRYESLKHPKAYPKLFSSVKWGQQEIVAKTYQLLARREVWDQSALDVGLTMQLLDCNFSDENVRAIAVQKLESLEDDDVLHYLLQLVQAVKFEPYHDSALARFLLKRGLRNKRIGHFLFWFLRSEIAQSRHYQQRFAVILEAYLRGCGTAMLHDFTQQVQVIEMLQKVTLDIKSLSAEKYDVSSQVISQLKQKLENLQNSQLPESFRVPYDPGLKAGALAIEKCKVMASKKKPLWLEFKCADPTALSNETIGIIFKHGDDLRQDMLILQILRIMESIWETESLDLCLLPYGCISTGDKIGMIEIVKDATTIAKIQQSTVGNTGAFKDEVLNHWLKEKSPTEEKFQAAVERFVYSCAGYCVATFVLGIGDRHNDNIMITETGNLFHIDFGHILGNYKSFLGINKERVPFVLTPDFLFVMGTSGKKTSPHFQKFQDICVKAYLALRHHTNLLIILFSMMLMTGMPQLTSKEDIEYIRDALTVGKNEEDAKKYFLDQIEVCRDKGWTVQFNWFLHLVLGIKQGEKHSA

[5] = molecular target: Tyrosine-protein kinase JAK3 (Homo sapiens, UniProt P52333); experiment: Inhibition of human JAK3 JH1 catalytic domain (I781 to S1124 residues) expressed in mammalian expression system by KINOMEScan assay
[6] = molecular target: Mitogen-activated protein kinase 8 (Homo sapiens, UniProt P45983); experiment: Inhibition of full length human MAPK8 (M1 to Q384 residues) expressed in mammalian expression system by KINOMEScan assay
Mitogen-activated protein kinase 8, sequence (P45983 whole entry, the tested form may be a part): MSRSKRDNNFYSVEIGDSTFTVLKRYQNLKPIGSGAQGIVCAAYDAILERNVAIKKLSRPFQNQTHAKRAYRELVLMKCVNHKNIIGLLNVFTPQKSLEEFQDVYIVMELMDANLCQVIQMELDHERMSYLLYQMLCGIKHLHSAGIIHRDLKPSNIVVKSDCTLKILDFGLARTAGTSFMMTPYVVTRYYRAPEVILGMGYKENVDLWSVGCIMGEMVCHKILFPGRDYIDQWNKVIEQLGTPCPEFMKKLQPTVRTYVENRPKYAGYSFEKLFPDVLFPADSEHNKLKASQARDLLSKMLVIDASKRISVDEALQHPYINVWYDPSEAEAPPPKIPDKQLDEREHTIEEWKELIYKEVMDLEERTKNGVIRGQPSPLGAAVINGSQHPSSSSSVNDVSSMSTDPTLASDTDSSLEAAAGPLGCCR

cells = format: functional, cell-based; settings: Homo sapiens, HEL 92.1.7, 36 h
[7] = Antiproliferative activity against human Jurkat cells; format: functional, cell-based
[8] = Antiproliferative activity against mouse TAMH cells after 24 hrs by CellTiter-Glo assay; format: ADME, cell-based
MOLM-14 [9] = experiment: Induction of apoptosis in human MOLM14 cells assessed as live cells at 0.75 uM after 48 hrs by Annexin-V FITC/propidium iodide staining based flow cytometry (reference value: 94 to 94.1%); format: functional
Procedure, shortened: (§1)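 MOLM-14 cells treated 48 h at the stated concentrations; doxorubicin as positive control. Stained with Annexin V-FITC and propidium iodide and analysed by flow cytometry (at least 10,000 events). Gated quadrants: Annexin V−/PI− viable, Annexin V+/PI− early apoptotic, Annexin V+/PI+ late apoptotic.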

MOLM-14 [10] = experiment: Induction of apoptosis in human MOLM14 cells assessed as late apoptotic cells at 3 uM after 48 hrs by Annexin-V FITC/propidium iodide staining based flow cytometry (reference value: 2.1 to 2.2%); format: functional; procedure, shortened: as §1

**Q.** Which IC50 [1] does the source give for `O=C(CCCCCCOc1ccc2cc1COC/C=C/COCc1cccc(c1)-c1ccnc(n1)N2)NO` here?
**A.** 2.17 µM

**Q.** And the inhibition [2]?
**A.** 16.1%

**Q.** What about the inhibition [3] of the same compound?
**A.** 14%

**Q.** What about the IC50 (Histone deacetylase 11) of the same compound?
**A.** 0.93 µM

**Q.** And the IC50 [4]?
**A.** 0.01 to 1 µM

**Q.** What about the IC50 [5] of the same compound?
**A.** 0.01 to 1 µM

**Q.** And the IC50 [6]?
**A.** 1 to 10 µM

**Q.** What about the IC50 (cells) of the same compound?
**A.** 0.94 µM

**Q.** What about the IC50 [7] of the same compound?
**A.** 1.19 µM

**Q.** What about the IC50 [8] of the same compound?
**A.** 9.57 µM

**Q.** What about the Activity (MOLM-14 [9]) of the same compound?
**A.** 81.7%

**Q.** What about the Activity (MOLM-14 [10]) of the same compound?
**A.** 34.3%
